Hits are enriched below; roughly 3.1% of the tested compounds scored in any of these assays.
hERG protect: hERG rescue from dofetilide block, primary screen, cell-based, CHO-hERG, FluxOR thallium flux, dofetilide IC70; dofetilide IC70 present; activation (rescue from dofetilide block), less the hit threshold, % at 10 µM; 310,000 tested, 0.51% active;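 active = activation above the mean of controls blocked by dofetilide plus 5 SD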;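 also: thallium influx through hERG after potassium depolarization seen as dye fluorescence rise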
Target sequence (Q12809 whole entry, looked up): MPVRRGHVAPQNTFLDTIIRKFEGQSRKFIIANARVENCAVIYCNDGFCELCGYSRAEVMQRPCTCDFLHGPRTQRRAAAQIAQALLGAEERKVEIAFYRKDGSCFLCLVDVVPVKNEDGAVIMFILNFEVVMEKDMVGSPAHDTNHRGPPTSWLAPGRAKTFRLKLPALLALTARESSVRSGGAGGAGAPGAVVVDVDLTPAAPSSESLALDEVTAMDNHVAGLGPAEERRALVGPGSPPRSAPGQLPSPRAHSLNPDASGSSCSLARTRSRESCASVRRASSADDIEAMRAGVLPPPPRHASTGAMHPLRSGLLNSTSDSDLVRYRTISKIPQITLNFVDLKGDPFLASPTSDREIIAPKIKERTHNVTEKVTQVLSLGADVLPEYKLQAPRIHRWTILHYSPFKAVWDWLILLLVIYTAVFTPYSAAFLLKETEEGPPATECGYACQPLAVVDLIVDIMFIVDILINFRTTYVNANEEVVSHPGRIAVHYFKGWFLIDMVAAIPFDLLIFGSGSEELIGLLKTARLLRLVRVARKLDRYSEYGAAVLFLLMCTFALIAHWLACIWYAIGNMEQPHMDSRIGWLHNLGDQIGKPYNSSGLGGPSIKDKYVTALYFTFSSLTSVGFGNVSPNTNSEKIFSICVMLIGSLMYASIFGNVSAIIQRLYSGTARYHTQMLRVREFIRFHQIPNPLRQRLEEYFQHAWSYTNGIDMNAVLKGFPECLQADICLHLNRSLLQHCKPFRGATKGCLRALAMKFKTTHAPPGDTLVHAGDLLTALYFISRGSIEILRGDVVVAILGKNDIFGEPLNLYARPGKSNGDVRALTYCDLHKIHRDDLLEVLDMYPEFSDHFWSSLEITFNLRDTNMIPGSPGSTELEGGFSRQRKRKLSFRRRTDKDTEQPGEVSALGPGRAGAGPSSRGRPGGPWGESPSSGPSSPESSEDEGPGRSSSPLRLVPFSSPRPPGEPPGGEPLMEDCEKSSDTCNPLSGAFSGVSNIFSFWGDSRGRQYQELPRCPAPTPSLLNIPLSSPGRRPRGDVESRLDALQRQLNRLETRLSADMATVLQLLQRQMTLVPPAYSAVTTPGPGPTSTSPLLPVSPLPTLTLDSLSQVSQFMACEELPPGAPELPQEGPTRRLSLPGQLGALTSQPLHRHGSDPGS
KCNQ1 pot: potentiators or activators of KCNQ1 channel, primary screen, cell-based, thallium flux, high-throughput; 310,000 tested, 0.35% active; CHO-K1 KCNQ1, thallium flux FluxOR fluorescence; active compounds read high; B-score at 10 µM; Potassium voltage-gated channel subfamily KQT member 1 (Homo sapiens), P51787;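 active = fluorescence ratio B-score, a plate-corrected score, at least three library SD, with initial intensity B-score within 5 SD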
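Assay system: CHO-K1 cells stably expressing KCNQ1. Medium: assay buffer for compound exposure, DMSO matched across wells. Timing: 37 °C overnight plating, 90-min dark dye load, 20-min compound pretreatment. Signal: kinetic FluxOR fluorescence, 10 s baseline plus 110 s post-stimulus.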
KCNK3 inh: human KCNK3 channel inhibitors, primary screen, CHO cells, FluxOR thallium flux, B-score. FluxOR fluorescence; active compounds read low. 340,000 tested, 0.84% active. Potassium channel subfamily K member 3 (Homo sapiens), O14649. B-score at 10 µM;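 active = B-score under library mean minus 4 SD, starting fluorescence ratio at most library mean plus 5 SD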;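 also: more negative B-score means stronger inhibition of thallium flux through KCNK3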
KCNQ1 inh: inhibitors of human KCNQ1 channel, primary screen, cell-based, thallium flux, high-throughput. Potassium voltage-gated channel subfamily KQT member 1 (Homo sapiens), P51787. CHO-K1 KCNQ1, FluxOR thallium flux fluorescence; active compounds read high. B-score at 10 µM. 310,000 tested, 1.3% active;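 active = compounds whose thallium flux B-score, printed positive for inhibition, exceeds three library SD while starting fluorescence stays within three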;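 also: channel opened by potassium depolarization with thallium stimulus after 20 min compound exposure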
KCNK9 inh: KCNK9 potassium channel inhibitors, primary screen, HEK293 cells, thallium flux; FluxOR thallium flux fluorescence; active compounds read low; 310,000 tested, 1.2% active; AID 488922, 2010; B-score at 10 µM;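 active = ratio B-score over 3 SD below the library mean, with starting fluorescence within 5 SD of its mean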;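 also: negative B-score means less thallium flux so channel inhibition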
KCNK3 confirm: retest of human KCNK3 channel inhibitors, confirmation, CHO cells, FluxOR thallium flux, triplicate. ratio percent of control, % at 10 µM. 2,400 tested, 99% active. AID 651638, 2012. shares compounds with KCNK3 inh. FluxOR fluorescence; 0% buffer, 100% carvedilol maximal block;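 active = ratio percent of control, averaged over triplicates, above buffer control mean plus 5 SD, cut at about 64% in these data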;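 also: ratio is the fluorescence rise from min to max over baseline after thallium stimulus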
KCNK3 uninduced: thallium flux inhibition in non-induced cells, primary screen, counter-screen for KCNK3 inhibitor project, cell-based, non-induced KCNK3 line, FluxOR thallium, triplicate | thallium flux ratio (lower = more inhibition) at 10 µM | shares compounds with KCNK3 inh | 2,400 tested, 40% active | non-induced KCNK3 parental cells; active compounds read low;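 active = thallium flux ratio, averaged over three wells, more than 5 SD below the buffer control mean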;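 also: host cells are CHO cells without KCNK3 induction; ratio is peak minus trough fluorescence over baseline then normalized to buffer controls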
Starred values were filed as active, the others as inactive; i = inactive; . = no result shown.

SMILES	hERG protect	KCNQ1 pot	KCNK3 inh	KCNQ1 inh	KCNK9 inh	KCNK3 confirm	KCNK3 uninduced
Cn1c(COc2ccccc2)nnc1SCC(=O)Nc1nnc(C2CC2)s1	.	.	i	.	.	.	.
CCOC(=O)c1cnc2ccc(C)cc2c1NCCN1CCOCC1	-2.5	i	-8.84*	i	i	100.3*	i
CC(C)(CNC(=O)c1ccc([N+](=O)[O-])c(Cl)c1)CNC(=O)c1ccc([N+](=O)[O-])c(Cl)c1	-20.2	i	-9.81*	i	-7.87*	131.0*	0.146*
CCn1c(=NC(=O)c2cccc(N3C(=O)CCC3=O)c2)sc2c(C)ccc(OC)c21	-13.4	i	-9.4*	i	i	106.3*	i
COc1ccc(Cl)c2sc(N3CCN(C(=O)c4ccco4)CC3)nc12	-17.9	i	-10.4*	i	i	86.3*	i
CC(=O)c1ccc2noc(-c3ccccc3)c2c1	-14.4	i	i	i	i	.	.
CC1CCN(C(=O)CCc2nnc3ccc(NCCCN4CCCC4=O)nn23)CC1	-4.9	i	i	i	i	.	.
Cc1cccc(OCc2nc(C#N)c(NCc3ccc4c(c3)OCO4)o2)c1	-11.3	i	-11.3*	i	i	138.0*	0.102*
COc1ccccc1CN(C)CC(=O)Nc1ccccc1-c1ccccc1	-21.8	i	-8.78*	i	i	115.7*	0.137*
Cc1cc(C)c2sc(N(CCN(C)C)C(=O)c3c(F)cccc3F)nc2c1	-11.1	i	-9.15*	i	i	115.7*	i
CC(=O)Nc1ccc(N2C(C(C)=O)=NN(c3ccccc3)C2c2cccs2)cc1 (stereo unspecified)	-9.9	i	i	i	i	.	.
Clc1ccc(Cn2c(-c3cccnc3Cl)nc3ccccc32)cc1	-13.3	i	i	i	i	.	.
Cc1ccc2oc(C(=O)N3CCC(O)(c4cccc(C(F)(F)F)c4)CC3)c(C)c2c1	3.2	i	i	i	i	.	.
CC1=[N+](C)c2c(ccc3cccnc23)C1(C)C	.	.	-12*	.	.	119.0*	i
Cc1cc(C)c2ccc(N)nc2c1O	-9.1	i	i	i	i	.	.
CCC(CC)C(=O)Nc1cccc(C(=O)Nc2ccc3c(c2)OCO3)c1	-15.2	i	-11.9*	i	-7.58*	91.7*	i
CCC1Oc2ccccc2N(CC(=O)NCCN2CCCC2)C1=O (stereo unspecified)	-5.7	i	i	i	i	.	.
[O-][n+]1c2ccccc2c2n1CCCN=C2c1ccc(Cl)cc1	-7.0	i	i	i	i	.	.
CCOC(=O)Nc1cccc(NC(=O)c2ccccc2F)c1	-9.9	i	-8.77*	i	i	99.7*	i
O=C(CCCn1c(=S)[nH]c2cc3c(cc2c1=O)OCO3)NCCc1ccccc1Cl	-5.1	i	i	i	i	.	.
CCCc1cc(=O)[nH]c(SCC(=O)N2CCCC2=O)n1	-15.8	i	i	i	i	.	.
Cc1ccc(-n2nnnc2SC(C)C(N)=O)c(C)c1 (stereo unspecified)	-8.6	i	i	i	i	.	.
CCOc1ccc(/C=C2\SC(=S)N(C(C(=O)O)c3ccccc3)C2=O)cc1OC (stereo unspecified)	-19.1	i	i	i	i	.	.
COc1ccc(OC)c(NC(=O)CSc2ccc3ccccc3c2)c1	-6.1	i	-10.9*	i	i	117.7*	i
O=C1C=CC(=O)N1CCCCCCCCCCN1C(=O)C=CC1=O	.	.	i	.	.	.	.

Assay outcomes: PubChem, Johns Hopkins Ion Channel Center
